Measured values reported in ChEMBL document CHEMBL1212932, “Nocapyrones A-D, gamma-pyrones from a Nocardiopsis strain isolated from the marine sponge Halichondria panicea” (2010).
The source made the active and inactive calls. No cut-off for these calls is given here.

How the values were obtained:
[1] = test system: Bacillus subtilis; assay: Antimicrobial activity against Bacillus subtilis DSM 347; assay type: functional, organism-based
[2] = test system: Erwinia amylovora; assay: Antimicrobial activity against Erwinia amylovora DSM 50901; assay type: functional, organism-based
[3] = test system: Escherichia coli; assay: Antimicrobial activity against Escherichia coli K-12 DSM 498; assay type: functional, organism-based
[4] = test system: Pseudomonas fluorescens; assay: Antimicrobial activity against Pseudomonas fluorescens NCIMB 10586; assay type: functional, organism-based
[5] = test system: Cutibacterium acnes; assay: Antimicrobial activity against Propionibacterium acnes DSM 1897; assay type: functional, organism-based
[6] = test system: Pseudomonas aeruginosa; assay: Antimicrobial activity against Pseudomonas aeruginosa DSM 50071; assay type: functional, organism-based
[7] = test system: Pseudomonas syringae; assay: Antimicrobial activity against Pseudomonas syringae DSM 50252; assay type: functional, organism-based
[8] = test system: Ralstonia solanacearum; assay: Antimicrobial activity against Ralstonia solanacearum DSM 9544; assay type: functional, organism-based
[9] = test system: Staphylococcus epidermidis; assay: Antimicrobial activity against Staphylococcus epidermidis DSM 20044; assay type: functional, organism-based
[10] = test system: Mammaliicoccus lentus; assay: Antimicrobial activity against Staphylococcus lentus DSM 6672; assay type: functional, organism-based
[11] = test system: Xanthomonas campestris; assay: Antimicrobial activity against Xanthomonas campestris DSM 2405; assay type: functional, organism-based
[12] = test system: Candida albicans; assay: Antimicrobial activity against Candida albicans DSM 6425; assay type: functional, organism-based
[13] = Inhibition of phosphodiesterase 4 by colorimetric assay
[14] = target: T1, Tyrosine-protein phosphatase non-receptor type 1 (Homo sapiens) (UniProt P18031); assay: Inhibition of protein tyrosine phosphatase 1b by colorimetric assay
T1 sequence (whole entry): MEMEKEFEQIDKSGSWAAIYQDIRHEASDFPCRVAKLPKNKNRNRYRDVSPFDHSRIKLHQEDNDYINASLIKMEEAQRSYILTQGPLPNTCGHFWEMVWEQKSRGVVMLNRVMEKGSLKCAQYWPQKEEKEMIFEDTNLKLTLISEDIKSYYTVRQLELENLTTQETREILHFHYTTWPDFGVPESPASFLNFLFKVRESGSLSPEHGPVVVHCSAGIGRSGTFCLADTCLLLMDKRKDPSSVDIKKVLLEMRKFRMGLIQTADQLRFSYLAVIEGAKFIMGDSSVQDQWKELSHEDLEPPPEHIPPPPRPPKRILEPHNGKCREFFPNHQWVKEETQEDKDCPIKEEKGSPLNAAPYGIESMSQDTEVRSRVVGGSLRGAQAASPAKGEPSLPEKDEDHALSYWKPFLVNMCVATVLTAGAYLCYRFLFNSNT

[15] = target: Acetylcholinesterase (Homo sapiens) (UniProt P22303); assay: Inhibition of acetylcholinesterase by colorimetric assay
Sequence of Acetylcholinesterase (Homo sapiens) (P22303 whole entry): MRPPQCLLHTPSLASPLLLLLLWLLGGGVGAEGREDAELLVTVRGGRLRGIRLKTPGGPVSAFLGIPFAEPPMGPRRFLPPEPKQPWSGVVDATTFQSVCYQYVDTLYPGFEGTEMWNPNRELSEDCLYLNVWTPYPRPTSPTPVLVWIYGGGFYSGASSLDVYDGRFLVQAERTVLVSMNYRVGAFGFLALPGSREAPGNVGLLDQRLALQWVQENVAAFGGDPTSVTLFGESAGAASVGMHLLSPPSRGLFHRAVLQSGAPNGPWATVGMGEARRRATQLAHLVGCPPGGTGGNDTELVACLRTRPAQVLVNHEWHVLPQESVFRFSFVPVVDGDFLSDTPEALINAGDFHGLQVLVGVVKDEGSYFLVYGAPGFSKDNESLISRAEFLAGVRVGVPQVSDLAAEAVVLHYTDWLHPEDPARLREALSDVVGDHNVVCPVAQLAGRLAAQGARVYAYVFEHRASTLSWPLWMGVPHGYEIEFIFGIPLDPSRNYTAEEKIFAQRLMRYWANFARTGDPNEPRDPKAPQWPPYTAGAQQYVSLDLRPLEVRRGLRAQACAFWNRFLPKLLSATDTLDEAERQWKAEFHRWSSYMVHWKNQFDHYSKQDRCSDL

[16] = target: Human immunodeficiency virus type 1 reverse transcriptase (Human immunodeficiency virus 1) (UniProt Q72547); assay: Inhibition of HIV1 reverse transcriptase by ELISA
[17] = target: Glycogen synthase kinase-3 beta (Homo sapiens) (UniProt P49841); assay: Inhibition of GSK3-beta
Sequence of Glycogen synthase kinase-3 beta (Homo sapiens) (P49841 whole entry, looked up): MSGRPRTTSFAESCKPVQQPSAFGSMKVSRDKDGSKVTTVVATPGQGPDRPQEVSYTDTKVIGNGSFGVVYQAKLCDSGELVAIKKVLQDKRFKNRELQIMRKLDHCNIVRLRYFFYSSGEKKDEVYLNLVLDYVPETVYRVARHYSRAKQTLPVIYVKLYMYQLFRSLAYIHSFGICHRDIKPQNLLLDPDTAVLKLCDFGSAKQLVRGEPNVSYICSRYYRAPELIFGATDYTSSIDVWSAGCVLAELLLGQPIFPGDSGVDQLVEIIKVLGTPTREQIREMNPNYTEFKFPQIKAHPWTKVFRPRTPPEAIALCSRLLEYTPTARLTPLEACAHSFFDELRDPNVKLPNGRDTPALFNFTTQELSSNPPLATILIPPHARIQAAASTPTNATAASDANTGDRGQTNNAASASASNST

[18] = test system: HepG2; assay: Cytotoxicity against human HepG2 cells at 50 uM; assay type: functional
How it was run: (§1)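 Cells were treated with compound at 50 µM. The read-out was metabolic activity, and the value is given as the percent reduction in metabolic activity.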

[19] = test system: NIH3T3; assay: Cytotoxicity against mouse NIH/3T3 cells at 50 uM; assay type: functional; how it was run: as §1

Row | SMILES | Activity [1] | Activity [2] | Activity [3] | Activity [4] | Activity [5] | Activity [6] | Activity [7] | Activity [8] | Activity [9] | Activity [10] | Activity [11] | Activity [12] | Activity [13] | Activity [14] | Activity [15] | Activity [16] | Activity [17] | Activity [18] [%] | Activity [19] [%]
1 | COc1oc(CCCCC(C)(C)O)c(C)c(=O)c1C | inactive | inactive | inactive | inactive | inactive | inactive | inactive | inactive | inactive | inactive | inactive | inactive | inactive | inactive | inactive | inactive | inactive | – | –
2 | COc1oc(CCCCC(C)C)c(C)c(=O)c1C | inactive | inactive | inactive | inactive | inactive | inactive | inactive | inactive | inactive | inactive | inactive | inactive | inactive | inactive | inactive | inactive | inactive | – | –
3 | COc1ccc(/C=c2/[nH]c(=O)/c(=C/C(C)C)[nH]c2=O)cc1 | – | – | – | – | – | – | – | – | – | – | – | – | – | – | – | – | – | 44 | 64
